In ChEMBL document CHEMBL1255300, “Pharmacodynamics of the antibacterial effect and emergence of resistance to tomopenem, formerly RO4908463/CS-023, in an in vitro pharmacokinetic model of Staphylococcus aureus infection” (Antimicrob Agents Chemother, 2008):
Converted amounts (≈) assume the structure as drawn.

Tests used:
Type in all cases: functional
Staphylococcus aureus [1] = assay: AUBKC (0 to 24 hrs) in methicillin-resistant Staphylococcus aureus 33829 infected in in vitro pharmacokinetic model at 750 mg, iv every 8 hrs using 10^6 CFU/ml inoculum
Outline: (§1)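 Single-compartment dilutional in vitro PK model at 37°C in 10% Mueller-Hinton broth, stirred, flow 132 ml/h. […] Inoculum 10^6 CFU/ml added 45 min before dosing, or 10^8 CFU/ml run overnight. Viable counts with β-lactamase neutralisation. AUBKC by log-linear trapezoidal rule, at least triplicate.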

Staphylococcus aureus [2] = assay: AUBKC (0 to 24 hrs) in methicillin-resistant Staphylococcus aureus 33815 infected in in vitro pharmacokinetic model at 1500 mg, iv every 8 hrs using 10^6 CFU/ml inoculum; outline: as §1
Staphylococcus aureus [3] = assay: Antibacterial activity against methicillin-resistant Staphylococcus aureus 33815 infected in in vitro pharmacokinetic model assessed as reduction in viable count at 750 mg, iv every 8 hrs measured after 48 hrs using 10^8 CFU/ml inoculum
Outline: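 PK model at 37°C in 10% MHB. […] A 0.5 McFarland suspension (1 ml) was added and the model run overnight to reach 10^8 CFU/ml before dosing. Counts were spiral-plated on nutrient agar with β-lactamase. Change in log CFU/ml was measured from time 0; at least triplicate.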

Staphylococcus aureus [4] = assay: Antibacterial activity against methicillin-sensitive Staphylococcus aureus 5956 by 10% MH broth method
Outline: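 Broth dilution per CLSI, but in 10% Mueller-Hinton broth using nondoubling dilutions.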

Staphylococcus aureus [5] = assay: Antibacterial activity against methicillin-resistant Staphylococcus aureus 33921 by 10% MH broth method
Outline: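 MIC by CLSI broth dilution, or by broth dilution in 10% Mueller-Hinton broth at nondoubling dilutions.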

Staphylococcus aureus [6] = assay: Antibacterial activity against methicillin-resistant Staphylococcus aureus 33827 infected in in vitro pharmacokinetic model assessed as reduction in viable count at 1500 mg, iv every 8 hrs measured after 48 hrs using 10^8 CFU/ml inoculum
Outline: (§2)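 Single-compartment dilutional in vitro PK model, 10% Mueller-Hinton broth, 37°C, stirred, dilution 132 ml/h. […] Inoculum 10^6 CFU/ml (added 45 min pre-dose) or 10^8 CFU/ml (run overnight). Viable counts by spiral plating, beta-lactamase neutralization, detection limit 10^2 CFU/ml. At least triplicate.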

Staphylococcus aureus [7] = assay: Antibacterial activity against methicillin-resistant Staphylococcus aureus 33827 infected in in vitro pharmacokinetic model assessed as time required to 99.9% killing at 1500 mg, iv every 8 hrs using 10^8 CFU/ml inoculum; outline: as §2
Staphylococcus aureus [8] = assay: AUBKC (0 to 24 hrs) in methicillin-resistant Staphylococcus aureus 33922 infected in in vitro pharmacokinetic model at 750 mg, iv every 8 hrs using 10^8 CFU/ml inoculum; outline: as §1
Staphylococcus aureus [9] = assay: AUBKC (0 to 48 hrs) in against methicillin-resistant Staphylococcus aureus 33815 infected in in vitro pharmacokinetic model at 750 mg, iv every 8 hrs using 10^8 CFU/ml inoculum; outline: as §1
Staphylococcus aureus [10] = assay: Antibacterial activity against methicillin-resistant Staphylococcus aureus 33827 in in vitro pharmacokinetic model assessed as viable count at 6 times of MIC
Outline: (§3)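 Population analysis before drug exposure (time 0). Model samples were plated on nutrient agar without drug and with tomopenem at 2×, 4× and 6× MIC (10% MHB MIC), and growth was recorded as log CFU/ml. Detection limit 2 log10.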

Staphylococcus aureus [11] = assay: Antibacterial activity against methicillin-resistant Staphylococcus aureus 33820 in in vitro pharmacokinetic model assessed as viable count at 6 times of MIC; outline: as §3
Staphylococcus aureus [12] = assay: Antibacterial activity against methicillin-resistant Staphylococcus aureus 33827 infected in in vitro pharmacokinetic model assessed as reduction in viable count at 750 mg, iv every 8 hrs measured after 24 hrs using 10^6 CFU/ml inoculum; outline: as §2
Staphylococcus aureus [13] = assay: Antibacterial activity against methicillin-resistant Staphylococcus aureus 33815 infected in in vitro pharmacokinetic model assessed as reduction in viable count at 750 mg, iv every 8 hrs measured after 24 hrs using 10^6 CFU/ml inoculum
Outline: (§4)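 Single-compartment dilutional in vitro PK model, 37°C, stirred, in 10% Mueller-Hinton broth. […] Inoculum 10^6 CFU/ml from a 24-h plate culture was added 45 min before dosing. Viable counts by spiral plating on nutrient agar with β-lactamase neutralization. Log change was taken from time 0; detection limit 10^2 CFU/ml; at least triplicate.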

Staphylococcus aureus [14] = assay: T>MIC for static effect in methicillin-resistant Staphylococcus aureus 33827 in in vitro pharmacokinetic model after 24 hrs using 10^6 CFU/ml inoculum
Staphylococcus aureus [15] = assay: T>MIC for 3-log drop in count in methicillin-resistant Staphylococcus aureus 33829 in in vitro pharmacokinetic model after 24 hrs using 10^6 CFU/ml inoculum
Staphylococcus aureus [16] = assay: T>MIC for 4-log drop in count in methicillin-resistant Staphylococcus aureus 33815 in in vitro pharmacokinetic model after 24 hrs using 10^6 CFU/ml inoculum
Staphylococcus aureus [17] = assay: T>MIC for 1-log drop in count in methicillin-resistant Staphylococcus aureus 33827 in in vitro pharmacokinetic model after 24 hrs using 10^8 CFU/ml inoculum
Staphylococcus aureus [18] = assay: T>MIC for 3-log drop in count in methicillin-resistant Staphylococcus aureus 33815 in in vitro pharmacokinetic model after 24 hrs using 10^8 CFU/ml inoculum
Staphylococcus aureus [19] = assay: Antibacterial activity against methicillin-sensitive Staphylococcus aureus 5956 infected in in vitro pharmacokinetic model assessed as reduction in viable count at 1500 mg, iv every 8 hrs measured after 12 hrs using 10^6 CFU/ml inoculum
Staphylococcus aureus [20] = assay: Antibacterial activity against methicillin-resistant Staphylococcus aureus 33815 infected in in vitro pharmacokinetic model assessed as reduction in viable count at 1500 mg, iv every 8 hrs measured after 24 hrs using 10^6 CFU/ml inoculum; outline: as §4
Staphylococcus aureus [21] = assay: Antibacterial activity against methicillin-resistant Staphylococcus aureus 33922 infected in in vitro pharmacokinetic model assessed as reduction in viable count at 1500 mg, iv every 8 hrs measured after 36 hrs using 10^6 CFU/ml inoculum

Work on `C[C@@H](O)[C@H]1C(=O)N2C(C(=O)O)=C(S[C@H]3C[C@@H](C(=O)N4CC[C@H](NC(=O)CNC(=N)N)C4)N(C)C3)[C@H](C)[C@H]12` [TOMOPENEM] yielded an AUBC (Staphylococcus aureus [1]) of 25 log10CFU/ml.hr, an AUBC (Staphylococcus aureus [2]) of 12.5 log10CFU/ml.hr and a log10CFU/ml (Staphylococcus aureus [3]) of 5. The MIC (Staphylococcus aureus [4]) was 0.04 µg/mL (≈ 0.0744 µM), the MIC (Staphylococcus aureus [5]) was 0.06 µg/mL (≈ 0.112 µM) and the log10CFU/ml (Staphylococcus aureus [6]) was 5.9. For the same molecule, the Time (Staphylococcus aureus [7]) was 12 h, the AUBC (Staphylococcus aureus [8]) was 71.5 log10CFU/ml.hr and the AUBC (Staphylococcus aureus [9]) was 119 log10CFU/ml.hr. The log10CFU/ml (Staphylococcus aureus [10]) was less than 2, the log10CFU/ml (Staphylococcus aureus [11]) was less than 2 and the log10CFU/ml (Staphylococcus aureus [12]) was 3.6. The log10CFU/ml (Staphylococcus aureus [13]) was 4.2, the “fT>MIC” value (Staphylococcus aureus [14]) was 15.4% and the “fT>MIC” value (Staphylococcus aureus [15]) was 21.5%. The “fT>MIC” value (Staphylococcus aureus [16]) was 29.6%, the “fT>MIC” value (Staphylococcus aureus [17]) was 19.5% and the “fT>MIC” value (Staphylococcus aureus [18]) was 3.3%. It also gave a log10CFU/ml (Staphylococcus aureus [19]) of 4.4, a log10CFU/ml (Staphylococcus aureus [20]) of 4.2 and a log10CFU/ml (Staphylococcus aureus [21]) of 4.2.
